Results as given in paper PMC3055594 (Glycobiology, 2010).
pKd, pKi: −log10 of the molar value. Read-outs that look alike come from different tables or passages of the source.

Legend:
Mt-PrsA [1] = biological target: T1, Mt-PrsA (Mycobacterium tuberculosis, UniProt P9WKE3); format: biochemical; conditions: 2 mM final concentration, 37°C
T1 sequence (P9WKE3 1-326): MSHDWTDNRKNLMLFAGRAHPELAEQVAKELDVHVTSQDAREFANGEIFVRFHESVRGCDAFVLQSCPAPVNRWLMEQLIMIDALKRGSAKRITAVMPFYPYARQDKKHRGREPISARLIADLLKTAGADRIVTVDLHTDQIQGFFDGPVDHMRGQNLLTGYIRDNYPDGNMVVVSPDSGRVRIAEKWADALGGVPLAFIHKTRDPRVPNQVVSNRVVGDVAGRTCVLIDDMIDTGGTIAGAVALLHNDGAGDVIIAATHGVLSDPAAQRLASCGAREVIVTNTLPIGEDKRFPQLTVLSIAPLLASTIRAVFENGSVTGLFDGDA

Mt-PrsA [2] = biological target: T1, Mt-PrsA; assay: Intrinsic tryptophan fluorescence; format: binding
Procedure, shortened: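 Excitation was at 292 nm; emission spectra were taken at 300–400 nm 5 min after each ligand aliquot. ΔFemission at 335 nm was plotted against [L] and fitted for Kd and Hill n. R5P was titrated with or without 5 mM AMPPNP, and AMPPNP with or without 5 mM R5P.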

[3] = tested on: arabinofuranosyltransferases EmbA, EmbB, EmbC and AftB; format: biochemical, Mycobacterium smegmatis; conditions: EMB 100 µg/mL; ADP 2 mM
Mt-PrsA [4] = biological target: T1, Mt-PrsA; conditions: 5 mM ligand
Procedure, shortened: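 Recombinant Mt-PrsA was purified by Ni2+-NTA with a 250 mM imidazole step to ~98% purity, then dialyzed into 50 mM KH2PO4 (pH 7.9), 300 mM NaCl, 1 mM DTT. Sedimentation velocity was run with absorbance optics using no ligand or 5 mM R5P, ATP or ADP. The read-out was the molar mass distribution c(M) against apparent molecular weight.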

Mt-PrsA [5] = biological target: T1, Mt-PrsA; assay: Continuous enzyme-coupled spectrophotometric assay of Mt-PrsA; format: biochemical
[6] = read-out: Kd (ITF), ligand alone, 70 µM Mt-PrsA

Nc1ncnc2c1ncn2[C@@H]1O[C@H](COP(=O)(O)OP(=O)(O)O)[C@@H](O)[C@H]1O [ADP]
effect on Mt-PrsA activity / p[14C]Rpp formation (Mt-PrsA [1]): strongly inhibited
Hill coefficient (n) of binding (ITF) (Mt-PrsA [2]; ligand alone): 2
pKd (Mt-PrsA [2]; [6]): 3.29
effect on AraT-dependent product formation [3]: inhibition of any AraT-dependent product formation
effect on oligomeric state of Mt-PrsA, c(M) distribution (Mt-PrsA [4]): shifted toward an increase in the hexameric state
pKi (Mt-PrsA [5]; read-out: Ki against increasing [ATP], saturating [R5P], Eq. (6)): 3.28

Nc1ncnc2c1ncn2C1OC(COP(=O)(O)OP(=O)(O)NP(=O)(O)O)C(O)C1O (stereo not drawn) [AMPPNP, 5'-adenylyl-β,γ-imidodiphosphate]
Hill coefficient (n) for AMPPNP in the presence of R5P (Mt-PrsA [2]; 5 mM R5P): 5
Hill coefficient (n) of binding (ITF) (Mt-PrsA [2]; ligand alone): ~4
pKd (Mt-PrsA [2]; [6]): 4.51
pKd (Mt-PrsA [2]; read-out: Kd for AMPPNP in the presence of R5P, 5 mM R5P): 4.55

Nc1ncnc2c1ncn2[C@@H]1O[C@H](COP(=O)(O)OP(=O)(O)OP(=O)(O)O)[C@@H](O)[C@H]1O [ATP]
Hill coefficient (n) of binding (ITF) (Mt-PrsA [2]; ligand alone): ~4
pKd (Mt-PrsA [2]; [6]): 4.55
c(M) peak position (Mt-PrsA [4]): ~70,000 Da
effect on oligomeric state of Mt-PrsA, c(M) distribution (Mt-PrsA [4]): reduction in the intensity of the hexameric species
apparent Hill coefficient (n), kinetics (Mt-PrsA [5]; increasing [ATP], saturating R5P, 50 mM Pi): 1.68
Vmax for ATP (Mt-PrsA [5]; saturating R5P, 50 mM Pi): 601 µmol⁻¹ min⁻¹ mg⁻¹
S0.5 for ATP (Mt-PrsA [5]; saturating R5P, 50 mM Pi, Eq. (4)): 62.65 µM

[Ca+2].[Cl-].[Cl-] [CaCl2]
effect on Mt-PrsA activity / p[14C]Rpp formation (Mt-PrsA [1]): loss of Mt-PrsA activity

CC[C@@H](CO)NCCN[C@@H](CC)CO [EMB, ethambutol]
effect on AraT-dependent product formation [3]: loss of the upper band with only the lower band remaining

O=P(O)(O)O [Pi, inorganic phosphate]
concentration required for full enzyme activation (Mt-PrsA [5]): 50 mM

O=C[C@H](O)[C@H](O)[C@H](O)COP(=O)(O)O [R5P, ribose-5-phosphate]
pKd (Mt-PrsA [2]; Kd (ITF), ligand alone, 70 µM Mt-PrsA): 4.61
pKd (Mt-PrsA [2]; apparent Kd for R5P in the presence of AMPPNP, 5 mM AMPPNP): 4.67
effect on oligomeric state of Mt-PrsA, c(M) distribution (Mt-PrsA [4]): no apparent change in the equilibrium or oligomeric state
Km (Mt-PrsA [5]; read-out: Km for R5P, saturating ATP, 50 mM Pi, Eq. (2)): 8.2 µM
Vmax (increasing R5P) (Mt-PrsA [5]; saturating ATP, 50 mM Pi): 530 µmol⁻¹ min⁻¹ mg⁻¹
